Test results as given in ChEMBL document CHEMBL4834420, “Projected Dose Optimization of Amino- and Hydroxypyrrolidine Purine PI3Kδ Immunomodulators” (J Med Chem, 2021).
≈ marks a conversion by molar mass, not a printed value. Calls of active or inactive are those of the source. The calls are words filed in the database; no cut-off is given here.

Assays:
[1] = biological target: T1, Phosphatidylinositol 4,5-bisphosphate 3-kinase catalytic subunit delta isoform (Homo sapiens, UniProt O00329); assay: Inhibition of PI3Kdelta in human Ramos cells assessed as reduction in anti-IgM-antibody-induced phosphorylation of AKT at Ser473 residue preincubated for 20 mins followed by anti-IgM antibody stimulation and measured after 30 mins by alphascreen assay; format: cell-based
T1 sequence (O00329 whole entry): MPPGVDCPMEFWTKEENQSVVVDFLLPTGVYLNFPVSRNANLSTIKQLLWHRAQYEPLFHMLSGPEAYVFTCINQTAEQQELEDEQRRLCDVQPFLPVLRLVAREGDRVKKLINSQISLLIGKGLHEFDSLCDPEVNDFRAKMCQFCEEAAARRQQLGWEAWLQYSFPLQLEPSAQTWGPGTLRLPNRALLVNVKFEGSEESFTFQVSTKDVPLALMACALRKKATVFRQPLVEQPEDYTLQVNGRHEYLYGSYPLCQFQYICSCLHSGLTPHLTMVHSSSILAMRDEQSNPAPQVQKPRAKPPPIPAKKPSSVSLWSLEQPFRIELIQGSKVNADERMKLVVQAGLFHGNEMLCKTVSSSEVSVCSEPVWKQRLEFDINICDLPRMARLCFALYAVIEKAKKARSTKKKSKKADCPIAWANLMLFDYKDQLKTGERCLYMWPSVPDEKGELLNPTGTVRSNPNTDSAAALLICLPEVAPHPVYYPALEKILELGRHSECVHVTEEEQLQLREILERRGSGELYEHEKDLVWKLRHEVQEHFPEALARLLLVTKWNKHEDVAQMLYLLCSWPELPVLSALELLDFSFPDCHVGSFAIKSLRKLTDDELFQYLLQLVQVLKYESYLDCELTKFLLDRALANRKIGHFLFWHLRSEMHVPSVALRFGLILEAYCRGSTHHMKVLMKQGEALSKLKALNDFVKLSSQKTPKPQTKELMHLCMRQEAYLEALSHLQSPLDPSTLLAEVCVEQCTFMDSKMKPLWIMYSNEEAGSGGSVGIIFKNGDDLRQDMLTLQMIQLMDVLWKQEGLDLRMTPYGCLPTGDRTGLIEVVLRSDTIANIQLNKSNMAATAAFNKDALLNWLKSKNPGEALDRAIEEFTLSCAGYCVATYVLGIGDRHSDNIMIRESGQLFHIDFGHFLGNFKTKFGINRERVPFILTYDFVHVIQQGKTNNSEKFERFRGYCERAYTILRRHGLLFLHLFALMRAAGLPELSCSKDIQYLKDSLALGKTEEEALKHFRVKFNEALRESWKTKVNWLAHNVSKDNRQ

[2] = Half-life in Wistar Han rat; format: ADME; details: in vivo
[3] = Volume of distribution in Beagle dog; format: ADME, Canis lupus familiaris; details: in vivo
[4] = Oral bioavailability in Beagle dog; format: ADME, organism-based, Canis lupus familiaris; details: in vivo
BCRP = assay: Efflux ratio of apparent permeability from basolateral to apical side over apical to basolateral side in MDCK2 cells expressing BCRP; format: ADME, cell-based, Canis lupus familiaris, MDCK-II; details: dog
[5] = biological target: Voltage-dependent L-type calcium channel subunit alpha-1C (Homo sapiens, UniProt Q13936); assay: Inhibition of Cav1.2 (unknown origin)
Voltage-dependent L-type calcium channel subunit alpha-1C, sequence (Q13936 whole entry): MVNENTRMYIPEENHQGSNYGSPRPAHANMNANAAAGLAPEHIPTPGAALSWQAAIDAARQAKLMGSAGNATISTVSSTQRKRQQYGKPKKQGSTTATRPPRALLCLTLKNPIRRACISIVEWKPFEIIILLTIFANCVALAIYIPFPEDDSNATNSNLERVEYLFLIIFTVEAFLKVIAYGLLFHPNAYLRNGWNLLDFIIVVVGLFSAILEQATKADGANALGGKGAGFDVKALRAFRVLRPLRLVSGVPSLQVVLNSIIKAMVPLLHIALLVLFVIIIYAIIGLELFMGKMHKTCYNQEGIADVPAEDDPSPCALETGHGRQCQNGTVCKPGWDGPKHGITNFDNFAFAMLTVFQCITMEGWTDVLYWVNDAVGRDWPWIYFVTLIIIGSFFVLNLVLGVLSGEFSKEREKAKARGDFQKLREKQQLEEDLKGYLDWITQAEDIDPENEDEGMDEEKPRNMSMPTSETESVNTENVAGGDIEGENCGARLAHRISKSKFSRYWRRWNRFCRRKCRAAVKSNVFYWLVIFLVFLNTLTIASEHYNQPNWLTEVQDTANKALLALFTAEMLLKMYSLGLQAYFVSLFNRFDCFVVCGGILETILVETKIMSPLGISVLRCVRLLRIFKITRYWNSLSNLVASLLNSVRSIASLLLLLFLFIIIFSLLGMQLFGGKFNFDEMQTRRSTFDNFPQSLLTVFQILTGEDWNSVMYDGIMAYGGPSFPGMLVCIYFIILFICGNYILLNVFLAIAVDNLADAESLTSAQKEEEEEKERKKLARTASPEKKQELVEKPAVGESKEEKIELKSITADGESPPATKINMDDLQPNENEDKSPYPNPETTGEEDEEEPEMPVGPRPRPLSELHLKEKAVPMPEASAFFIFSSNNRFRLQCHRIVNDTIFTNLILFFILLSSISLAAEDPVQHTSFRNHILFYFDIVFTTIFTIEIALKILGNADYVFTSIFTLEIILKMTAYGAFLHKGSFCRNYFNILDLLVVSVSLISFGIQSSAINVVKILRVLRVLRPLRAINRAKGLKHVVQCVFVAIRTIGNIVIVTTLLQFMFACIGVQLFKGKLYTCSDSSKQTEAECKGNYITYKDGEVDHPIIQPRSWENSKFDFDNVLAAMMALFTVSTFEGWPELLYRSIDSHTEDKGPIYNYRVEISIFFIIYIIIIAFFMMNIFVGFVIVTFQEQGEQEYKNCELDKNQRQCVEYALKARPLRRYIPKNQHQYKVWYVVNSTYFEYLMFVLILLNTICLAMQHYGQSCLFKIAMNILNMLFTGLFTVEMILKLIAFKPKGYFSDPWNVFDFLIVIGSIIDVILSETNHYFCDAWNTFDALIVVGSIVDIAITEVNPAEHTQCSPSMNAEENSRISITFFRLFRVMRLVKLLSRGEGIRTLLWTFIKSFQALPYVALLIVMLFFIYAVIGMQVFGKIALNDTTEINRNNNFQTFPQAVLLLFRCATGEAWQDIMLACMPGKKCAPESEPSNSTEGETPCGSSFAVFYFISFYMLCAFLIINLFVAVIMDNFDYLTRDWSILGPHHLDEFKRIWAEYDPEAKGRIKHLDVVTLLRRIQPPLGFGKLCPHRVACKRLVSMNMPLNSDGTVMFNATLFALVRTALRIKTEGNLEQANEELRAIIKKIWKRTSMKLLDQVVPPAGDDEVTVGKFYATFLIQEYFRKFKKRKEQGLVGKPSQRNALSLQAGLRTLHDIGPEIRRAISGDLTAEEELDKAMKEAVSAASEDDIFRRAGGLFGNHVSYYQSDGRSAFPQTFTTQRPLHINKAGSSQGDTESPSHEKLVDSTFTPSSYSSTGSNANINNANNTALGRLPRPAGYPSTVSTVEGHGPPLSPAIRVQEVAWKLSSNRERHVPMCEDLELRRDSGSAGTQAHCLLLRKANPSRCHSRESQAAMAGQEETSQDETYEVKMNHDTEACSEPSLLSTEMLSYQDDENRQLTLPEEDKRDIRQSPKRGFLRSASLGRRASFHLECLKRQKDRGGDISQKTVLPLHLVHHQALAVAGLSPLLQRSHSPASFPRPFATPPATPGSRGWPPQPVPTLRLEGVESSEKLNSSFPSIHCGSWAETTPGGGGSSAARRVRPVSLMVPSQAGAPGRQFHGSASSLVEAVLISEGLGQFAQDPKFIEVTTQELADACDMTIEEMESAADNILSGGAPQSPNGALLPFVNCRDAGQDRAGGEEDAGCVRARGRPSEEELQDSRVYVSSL

Cytochrome P450 2B6 = biological target: T2, Cytochrome P450 2B6 (Homo sapiens, UniProt P20813); assay: Inhibition of CYP2B6 (unknown origin); format: ADME
T2 sequence (P20813 whole entry): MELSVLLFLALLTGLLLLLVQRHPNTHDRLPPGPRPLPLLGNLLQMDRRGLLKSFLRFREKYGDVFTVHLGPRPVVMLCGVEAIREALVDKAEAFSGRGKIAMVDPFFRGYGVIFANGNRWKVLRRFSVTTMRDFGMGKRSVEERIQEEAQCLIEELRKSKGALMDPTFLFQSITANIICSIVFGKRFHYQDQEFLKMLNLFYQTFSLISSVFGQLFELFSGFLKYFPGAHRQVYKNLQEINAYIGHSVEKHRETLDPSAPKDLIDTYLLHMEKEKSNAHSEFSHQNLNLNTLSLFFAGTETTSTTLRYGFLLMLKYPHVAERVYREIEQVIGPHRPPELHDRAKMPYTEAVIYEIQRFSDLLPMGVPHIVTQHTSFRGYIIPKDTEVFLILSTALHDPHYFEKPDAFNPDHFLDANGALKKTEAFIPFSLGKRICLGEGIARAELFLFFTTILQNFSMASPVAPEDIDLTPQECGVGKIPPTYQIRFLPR

[6] = Intrinsic clearance in human hepatocytes; format: ADME, cell-based, Hepatocyte
[7] = Protein binding in Beagle dog plasma; format: ADME, cell-free, Canis lupus familiaris; details: read-out: PPB (converted)
[8] = Volume of distribution in C57BL/6 mouse; format: ADME; details: in vivo
[9] = Unbound volume of distribution in C57BL/6 mouse; format: ADME; details: in vivo
[10] = Oral bioavailability in C57BL/6 mouse; format: ADME, organism-based; details: in vivo
Rattus norvegicus [11] = assay: Immunomodulatory activity in ovalbumin induced Brown Norway rat allergic rhinitis model assessed as reduction in BAL count at 10 mg/kg, po administered for 2 days and treated with ovalbumin after 1 hr post second dose; format: functional; design: scale not given: the % may be the effect or the level left; details: time 2 day
Method in brief: (§1)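 Brown Norway rats were presensitized with ovalbumin, 0.020 mg ip daily for 14 days. They then received compound orally for 2 days (0.3–30 mg/kg range studied). Ovalbumin challenge came 1 h after the second dose. Eosinophil cell count in bronchoalveolar lavage was assessed 48 h later.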

Rattus norvegicus [12] = assay: Immunomodulatory activity in ovalbumin induced Brown Norway rat allergic rhinitis model assessed as reduction in BAL count at 30 mg/kg, po administered for 2 days and treated with ovalbumin after 1 hr post second dose; format: functional, organism-based; details: time 2.0 day; method in brief: as §1
[13] = Trough plasma concentration Brown Norway rat at 30 mg/kg, po; format: ADME, organism-based; details: in vivo, read-out: Cmin
[14] = Solubility of compound in stimulated intestinal fluid; format: physicochemical; details: simulated intestinal fluid

IC50 [1]: 0.02 µM
half-life [2]: 2.7 h
Vd [3]: 1.5 L/kg
bioavailability [4]: 95%
efflux ratio (BCRP): 5
IC50 (Cytochrome P450 2B6): > 50 µM
CLint scaled [6]: < 2 mL/min/kg
fraction unbound [7]: 0.9
Vd [8]: 0.2 L/kg
Vdu [9]: 0.4 L/kg
bioavailability [10]: 77%
concentration [13]: 103 nM
solubility [14]: 14 mg/mL (≈ 35.7 mM)
Structure (SMILES): CCn1c(-c2cnc(C)nc2)nc2c(N[C@H]3CCN(C(=O)C4CC4)C3)ncnc21
IC50 [5]: > 50 µM
Activity (Rattus norvegicus [11]): 50%
Activity (Rattus norvegicus [12]): Active
